Measurements taken from ChEMBL document CHEMBL4308848, “Molecular Basis for the N-Terminal Bromodomain-and-Extra-Terminal-Family Selectivity of a Dual Kinase-Bromodomain Inhibitor” (J Med Chem, 2018).
Calls of active or inactive are those of the source. The calls are words filed in the database; no cut-off is given here.

Columns and labels:
[1] = molecular target: T1, Bromodomain-containing protein 2 (Homo sapiens, UniProt P25440); experiment: Inhibition of BRD2 N-terminal bromodomain 1 (unknown origin) expressed in Escherichia coli Bl21(DE3) by alpha-screen assay
T1 sequence (P25440 whole entry): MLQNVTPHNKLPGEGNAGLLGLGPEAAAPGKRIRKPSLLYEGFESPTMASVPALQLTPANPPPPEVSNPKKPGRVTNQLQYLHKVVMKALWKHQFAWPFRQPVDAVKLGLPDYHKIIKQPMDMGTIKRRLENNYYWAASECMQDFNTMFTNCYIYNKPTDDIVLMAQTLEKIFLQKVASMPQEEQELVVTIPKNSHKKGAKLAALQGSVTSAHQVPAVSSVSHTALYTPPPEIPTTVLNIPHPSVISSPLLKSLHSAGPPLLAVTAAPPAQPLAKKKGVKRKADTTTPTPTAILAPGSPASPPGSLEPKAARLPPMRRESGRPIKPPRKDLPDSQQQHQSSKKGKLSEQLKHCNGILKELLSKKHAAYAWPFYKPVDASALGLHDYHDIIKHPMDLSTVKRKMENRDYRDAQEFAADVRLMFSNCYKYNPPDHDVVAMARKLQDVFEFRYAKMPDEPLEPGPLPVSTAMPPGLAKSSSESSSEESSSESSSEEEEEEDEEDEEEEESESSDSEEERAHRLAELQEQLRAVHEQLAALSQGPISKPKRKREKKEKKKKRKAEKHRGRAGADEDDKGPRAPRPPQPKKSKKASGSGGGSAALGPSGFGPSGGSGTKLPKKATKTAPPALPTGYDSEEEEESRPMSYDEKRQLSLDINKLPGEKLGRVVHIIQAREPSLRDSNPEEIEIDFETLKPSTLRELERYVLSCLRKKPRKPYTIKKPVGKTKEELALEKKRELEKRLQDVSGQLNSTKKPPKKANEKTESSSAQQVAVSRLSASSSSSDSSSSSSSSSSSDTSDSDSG

[2] = molecular target: T1, Bromodomain-containing protein 2; experiment: Inhibition of BRD2 C-terminal bromodomain 2 (unknown origin) expressed in Escherichia coli Bl21(DE3) by alpha-screen assay
[3] = molecular target: T2, Bromodomain-containing protein 3 (Homo sapiens, UniProt Q15059); experiment: Inhibition of BRD3 N-terminal bromodomain 1 (unknown origin) expressed in Escherichia coli Bl21(DE3) by alpha-screen assay
T2 sequence (Q15059 whole entry): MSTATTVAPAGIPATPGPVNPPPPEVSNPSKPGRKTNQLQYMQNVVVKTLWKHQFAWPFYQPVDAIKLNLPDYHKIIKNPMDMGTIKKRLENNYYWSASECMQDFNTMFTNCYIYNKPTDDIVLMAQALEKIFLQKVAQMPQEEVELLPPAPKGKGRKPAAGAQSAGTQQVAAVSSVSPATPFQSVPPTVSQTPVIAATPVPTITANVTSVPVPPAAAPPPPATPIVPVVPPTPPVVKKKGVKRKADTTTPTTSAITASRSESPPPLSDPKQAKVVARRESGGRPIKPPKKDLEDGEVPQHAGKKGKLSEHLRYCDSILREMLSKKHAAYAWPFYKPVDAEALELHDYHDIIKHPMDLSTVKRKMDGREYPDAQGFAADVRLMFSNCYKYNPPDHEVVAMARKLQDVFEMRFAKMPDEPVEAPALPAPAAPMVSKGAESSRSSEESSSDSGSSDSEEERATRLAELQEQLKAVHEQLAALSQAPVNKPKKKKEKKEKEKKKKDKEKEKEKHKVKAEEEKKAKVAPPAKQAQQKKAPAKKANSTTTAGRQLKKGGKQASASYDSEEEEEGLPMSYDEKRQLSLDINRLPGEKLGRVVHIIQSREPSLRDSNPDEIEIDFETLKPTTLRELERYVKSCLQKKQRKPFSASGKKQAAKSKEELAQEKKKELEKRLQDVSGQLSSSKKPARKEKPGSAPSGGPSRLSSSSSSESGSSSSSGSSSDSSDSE

[4] = molecular target: T2, Bromodomain-containing protein 3; experiment: Inhibition of BRD3 C-terminal bromodomain 2 (unknown origin) expressed in Escherichia coli Bl21(DE3) by alpha-screen assay
[5] = molecular target: T3, Bromodomain testis-specific protein (Homo sapiens, UniProt Q58F21); experiment: Inhibition of BRDT N-terminal bromodomain 1 (unknown origin) expressed in Escherichia coli Bl21(DE3) by alpha-screen assay
[6] = molecular target: T4, Bromodomain-containing protein 4 (Homo sapiens, UniProt O60885); experiment: Inhibition of BRD4 C-terminal bromodomain 2 (unknown origin) expressed in Escherichia coli Bl21(DE3) by alpha-screen assay
[7] = molecular target: T3, Bromodomain testis-specific protein; experiment: Inhibition of human BRDT bromodomain 1 expressed in HEK293 cells at 10 uM relative to control; format: cell-based
[8] = molecular target: Histone acetyltransferase p300 (Homo sapiens) (UniProt Q09472); experiment: Inhibition of human P300 (1040 to 1161 residues) expressed in bacterial expression system at 10 uM relative to control
[9] = molecular target: T3, Bromodomain testis-specific protein
[10] = molecular target: SWI/SNF-related matrix-associated actin-dependent regulator of chromatin subfamily A member 4 (Homo sapiens) (UniProt P51532); experiment: Inhibition of human SMARCA4 expressed in HEK293 cells at 10 uM relative to control; format: cell-based
Sequence of SWI/SNF-related matrix-associated actin-dependent regulator of chromatin subfamily A member 4 (Homo sapiens) (P51532 whole entry, the tested form may be a part): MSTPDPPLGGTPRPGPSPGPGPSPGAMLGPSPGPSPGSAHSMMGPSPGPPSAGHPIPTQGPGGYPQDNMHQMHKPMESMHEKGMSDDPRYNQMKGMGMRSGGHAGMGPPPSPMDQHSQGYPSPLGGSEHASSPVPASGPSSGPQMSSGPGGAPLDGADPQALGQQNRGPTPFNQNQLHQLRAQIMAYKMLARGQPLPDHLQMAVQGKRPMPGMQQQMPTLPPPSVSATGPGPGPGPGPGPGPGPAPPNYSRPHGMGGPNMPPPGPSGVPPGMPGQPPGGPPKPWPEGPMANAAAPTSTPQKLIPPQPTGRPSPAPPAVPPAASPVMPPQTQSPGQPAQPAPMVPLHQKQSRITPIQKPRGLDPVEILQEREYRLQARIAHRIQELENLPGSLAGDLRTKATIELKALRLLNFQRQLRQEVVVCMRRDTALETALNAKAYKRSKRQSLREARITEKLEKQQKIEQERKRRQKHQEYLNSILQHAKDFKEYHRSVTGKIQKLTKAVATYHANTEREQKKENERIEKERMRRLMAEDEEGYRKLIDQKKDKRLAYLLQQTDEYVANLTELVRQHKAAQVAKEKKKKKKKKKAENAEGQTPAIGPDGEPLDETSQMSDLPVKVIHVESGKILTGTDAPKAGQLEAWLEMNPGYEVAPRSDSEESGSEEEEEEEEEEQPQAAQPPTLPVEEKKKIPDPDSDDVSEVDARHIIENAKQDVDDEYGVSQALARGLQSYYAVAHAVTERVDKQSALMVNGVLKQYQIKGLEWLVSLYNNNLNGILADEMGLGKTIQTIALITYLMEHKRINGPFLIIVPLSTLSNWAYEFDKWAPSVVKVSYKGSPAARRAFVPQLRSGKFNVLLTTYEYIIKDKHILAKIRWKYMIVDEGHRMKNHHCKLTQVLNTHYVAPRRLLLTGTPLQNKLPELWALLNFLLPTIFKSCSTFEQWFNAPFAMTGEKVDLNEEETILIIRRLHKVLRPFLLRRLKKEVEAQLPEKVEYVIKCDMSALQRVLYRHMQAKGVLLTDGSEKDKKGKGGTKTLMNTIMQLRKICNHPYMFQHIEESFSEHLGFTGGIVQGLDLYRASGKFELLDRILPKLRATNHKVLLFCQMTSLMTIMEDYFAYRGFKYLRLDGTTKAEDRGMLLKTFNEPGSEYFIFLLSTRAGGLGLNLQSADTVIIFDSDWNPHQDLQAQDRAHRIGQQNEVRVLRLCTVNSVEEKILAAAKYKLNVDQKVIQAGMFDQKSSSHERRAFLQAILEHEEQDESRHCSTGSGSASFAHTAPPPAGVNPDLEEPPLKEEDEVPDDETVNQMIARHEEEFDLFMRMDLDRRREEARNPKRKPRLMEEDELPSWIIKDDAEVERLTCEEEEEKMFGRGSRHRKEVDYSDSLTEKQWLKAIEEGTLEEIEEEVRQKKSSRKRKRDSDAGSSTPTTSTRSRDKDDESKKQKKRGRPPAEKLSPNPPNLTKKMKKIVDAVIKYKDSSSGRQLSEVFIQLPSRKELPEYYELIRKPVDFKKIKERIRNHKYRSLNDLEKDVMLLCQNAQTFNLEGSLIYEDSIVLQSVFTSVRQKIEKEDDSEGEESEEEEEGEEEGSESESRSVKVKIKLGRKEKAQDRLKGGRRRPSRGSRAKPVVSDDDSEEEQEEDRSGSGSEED

[11] = molecular target: Histone acetyltransferase KAT2B (Homo sapiens) (UniProt Q92831); experiment: Inhibition of human PCAF (715 to 831 residues) expressed in bacterial expression system at 10 uM relative to control
Sequence of Histone acetyltransferase KAT2B (Homo sapiens) (Q92831 whole entry, looked up, the tested form may be a part): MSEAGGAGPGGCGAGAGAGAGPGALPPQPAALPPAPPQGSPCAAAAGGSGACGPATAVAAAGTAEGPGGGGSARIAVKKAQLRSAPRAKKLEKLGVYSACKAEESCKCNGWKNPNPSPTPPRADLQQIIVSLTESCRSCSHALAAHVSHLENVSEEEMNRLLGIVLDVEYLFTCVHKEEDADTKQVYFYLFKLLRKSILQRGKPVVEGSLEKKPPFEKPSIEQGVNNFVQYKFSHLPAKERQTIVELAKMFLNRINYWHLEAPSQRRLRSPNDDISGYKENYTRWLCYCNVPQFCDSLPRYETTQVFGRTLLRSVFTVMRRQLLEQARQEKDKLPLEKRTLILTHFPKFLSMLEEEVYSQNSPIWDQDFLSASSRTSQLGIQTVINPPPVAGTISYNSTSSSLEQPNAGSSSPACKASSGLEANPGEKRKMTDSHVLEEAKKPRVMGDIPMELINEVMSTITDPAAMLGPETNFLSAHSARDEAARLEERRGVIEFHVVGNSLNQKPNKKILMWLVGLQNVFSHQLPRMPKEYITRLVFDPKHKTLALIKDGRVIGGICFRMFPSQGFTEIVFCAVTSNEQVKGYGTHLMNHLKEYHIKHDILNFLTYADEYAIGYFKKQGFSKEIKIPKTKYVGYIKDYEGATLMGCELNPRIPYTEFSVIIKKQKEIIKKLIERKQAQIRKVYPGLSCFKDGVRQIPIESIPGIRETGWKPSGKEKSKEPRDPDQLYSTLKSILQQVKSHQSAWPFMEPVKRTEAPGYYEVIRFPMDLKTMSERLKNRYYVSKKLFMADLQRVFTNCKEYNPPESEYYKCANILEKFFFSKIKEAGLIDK

[12] = molecular target: T3, Bromodomain testis-specific protein; experiment: Binding affinity to human BRDT bromodomain 1 (unknown origin) expressed in Escherichia coli Bl21(DE3) at 12.5 to 100 uM by protein-observed fluorine NMR method
Summary of the method: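 5-Fluorotryptophan-labeled bromodomain expressed in E. coli Bl21(DE3)+pRARE in defined medium with 5-fluoroindole, induced with 1 mM IPTG at 20 °C, Ni-purified. 19F NMR with 40−50 μM protein in 50 mM TRIS, 100 mM NaCl, 5% D2O pH 7.4, 0.05% DMSO, across varying ligand concentrations. Referenced to trifluoroacetate; 0.7 s relaxation delay, 90° flip.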

[13] = molecular target: T3, Bromodomain testis-specific protein; experiment: Displacement of BI-BODIPY from BRDT C-terminal bromodomain 2 (unknown origin) expressed in Escherichia coli Bl21(DE3) by fluorescence polarization assay
Summary of the method: (§1)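 Fluorescence anisotropy in 50 mM HEPES, 100 mM NaCl, 4 mM CHAPS pH 7.4, with 15 nM BI-BODIPY tracer and bromodomain set at 80% tracer bound. […] Percent bound was determined where displacement was incomplete.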

[14] = molecular target: T3, Bromodomain testis-specific protein; remark: listed apart in the source
[15] = molecular target: SWI/SNF-related matrix-associated actin-dependent regulator of chromatin subfamily A member 2 (Homo sapiens) (UniProt P51531); experiment: Inhibition of human SMARCA2 (1377 to 1486 residues) (unknown origin) expressed in bacterial expression system at 10 uM relative to control
A549 [16] = experiment: Cytotoxicity against human A549 cells assessed as reduction in cell viability at 0.5 to 50 uM after 8 hrs by Alamar blue assay; format: cell-based; conditions: a549, 8 h
Summary of the method: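 A549-NF-κB-luc cells in DMEM/10% FBS with hygromycin were dosed with serially diluted compound at 0.5% final DMSO. TNF-α (15 ng/mL final) was added 30 min after dosing, and viability was read by Alamar Blue in parallel with the 8 h luciferase read. Three biological × three technical replicates.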

[17] = molecular target: T4, Bromodomain-containing protein 4; experiment: Inhibition of BRD4 bromodomain 1 in human A549 cells assessed as reduction in TNFalpha-induced NFkappaB transcription at 1 to 25 uM after 8 hrs by bright-glo luciferase reporter gene assay relative to control; format: cell-based
Summary of the method: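 A549-NF-κB-luc cells (DMEM, 10% FBS, hygromycin) were dosed with serial compound dilutions at 0.5% final DMSO. TNF-α (15 ng/mL final) was added 30 min after dosing. Bright-Glo luciferase luminescence was read 8 h later. Activity is expressed as percent NF-κB activity, as means ± SEM of three biological experiments, each with three technical replicates.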

[18] = molecular target: T4, Bromodomain-containing protein 4; experiment: Inhibition of BRD4 N-terminal bromodomain 1 (unknown origin) expressed in Escherichia coli Bl21(DE3) by alpha-screen assay
[19] = molecular target: T4, Bromodomain-containing protein 4; experiment: Displacement of BI-BODIPY from BRD4 C-terminal bromodomain 2 (unknown origin) expressed in Escherichia coli Bl21(DE3) by fluorescence polarization assay; summary of the method: as §1
[20] = molecular target: T4, Bromodomain-containing protein 4; conditions: A549, 1 uM
[21] = molecular target: T4, Bromodomain-containing protein 4; conditions: A549, 10 uM
[22] = molecular target: T1, Bromodomain-containing protein 2; experiment: Inhibition of human 6x-His-tagged BRD2 bromodomain 2 expressed in Escherichia coli
[23] = molecular target: T2, Bromodomain-containing protein 3; experiment: Inhibition of human 6x-His-tagged BRD3 bromodomain 2 expressed in Escherichia coli
A549 [24] = experiment: Cytotoxicity against human A549 cells assessed as reduction in cell viability at 10 to 25 uM after 8 hrs by Alamar blue assay; format: cell-based; conditions: a549, 8 h
Summary of the method: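 Viability of A549-NF-κB-luc cells was measured by Alamar Blue colorimetric staining, run in parallel with the luciferase reporter. Cells were dosed with serial compound dilutions at 0.5% final DMSO, TNF-α (15 ng/mL) was added 30 min after dosing, and the read was at 8 h.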

[25] = molecular target: Mitogen-activated protein kinase 14 (Homo sapiens) (UniProt Q16539); experiment: Inhibition of p38alpha in human MM1S cells assessed as reduction in MSK1 phosphorylation at T581 up to 10 uM by Western blot analysis; format: cell-based
Sequence of Mitogen-activated protein kinase 14 (Homo sapiens) (Q16539 whole entry): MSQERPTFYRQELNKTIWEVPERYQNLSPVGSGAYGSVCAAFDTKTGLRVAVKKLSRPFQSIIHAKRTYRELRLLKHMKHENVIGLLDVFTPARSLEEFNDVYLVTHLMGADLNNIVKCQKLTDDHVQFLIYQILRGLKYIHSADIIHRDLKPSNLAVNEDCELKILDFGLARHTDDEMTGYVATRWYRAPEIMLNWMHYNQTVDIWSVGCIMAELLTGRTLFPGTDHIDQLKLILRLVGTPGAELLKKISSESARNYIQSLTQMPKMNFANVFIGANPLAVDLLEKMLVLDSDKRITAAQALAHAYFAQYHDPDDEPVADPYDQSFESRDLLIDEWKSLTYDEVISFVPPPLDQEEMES

[26] = molecular target: T4, Bromodomain-containing protein 4; experiment: Inhibition of BRD4 bromodomain 1 in human MM1S cells assessed as reduction in c-myc levels at 0.1 to 30 uM by Western blot analysis; format: cell-based
Summary of the method: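 MM.1S cells in RPMI-1640/10% FBS were seeded at 10^6 per well and exposed for 6 h to 0.1–30 μM compound. Lysates were run on 12.5% SDS-PAGE and blotted for c-Myc, with GAPDH as loading control. Detection by HRP secondary and ECL on X-ray film.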

[27] = molecular target: T4, Bromodomain-containing protein 4; experiment: Binding affinity to BRD4 bromodomain 1 (unknown origin) expressed in Escherichia coli Bl21(DE3) by isothermal-titration calorimetry
[28] = molecular target: Mitogen-activated protein kinase 14 (Homo sapiens) (UniProt Q16539); experiment: Inhibition of p38alpha in human MM1S cells assessed as reduction in MSK1 phosphorylation at T581 at 0.1 to 30 uM by Western blot analysis; format: cell-based
[29] = molecular target: T4, Bromodomain-containing protein 4

Structure (SMILES): Cc1cc(C)cc(Nc2nccc(-c3c(CO)nnn3C3CCNCC3)n2)c1
- IC50 [1]: > 250 µM
- IC50 [2]: 260 µM
- IC50 [3]: 200 µM
- IC50 [4]: 310 µM
- IC50 [5]: 110 µM
- IC50 [6]: 102 µM

Structure (SMILES): Cc1cc(C)cc(Nc2nccc(-c3c(-c4ccc(F)cc4)ncn3C3CCNCC3)n2)c1
- inhibition [7]: 50%
- inhibition [8]: 40 to 50%
- IC50 [9]: > 250 µM
- inhibition [10]: 40 to 50%
- IC50 [1]: 29 µM
- IC50 [2]: 67 µM
- inhibition [11]: 40 to 50%
- Activity [12]: Active
- IC50 [3]: 11.2 µM
- IC50 [4]: > 100 µM
- inhibition [13]: inactive
- IC50 [14]: 3.5 µM
- IC50 [5]: 5.3 µM
- inhibition [15]: 40 to 50%
- Activity (A549 [16]): Non-Toxic

Structure (SMILES): C[S+]([O-])c1ccc(-c2nc(-c3ccc(F)cc3)c(-c3ccncc3)[nH]2)cc1 (configuration not stated)
- inhibition [17]: inactive

Structure (SMILES): Cc1cc(C)cc(Nc2nccc(-c3c(-c4ccc(F)cc4)nnn3C3CCNCC3)n2)c1
- IC50 [18]: 27 µM
- IC50 [1]: 43 µM
- IC50 [2]: 30 µM
- IC50 [3]: 51 µM
- IC50 [4]: 110 µM
- IC50 [5]: 36 µM
- IC50 [6]: 75 µM

Structure (SMILES): Fc1ccc(-c2ncn(C3CCNCC3)c2-c2ccnc(Oc3cc(F)cc(F)c3)n2)cc1
- IC50 [9]: > 250 µM
- IC50 [14]: > 250 µM

Structure (SMILES): COc1cc(OC)c2c(=O)[nH]c(-c3cc(C)c(OCCO)c(C)c3)nc2c1
- inhibition [19]: Active
- inhibition [20]: 40%
- inhibition [21]: 25%

Structure (SMILES): CC(=O)NCCCCn1c2c(c3ccccc31)C(=O)NCC2
- Kd [22]: > 75 µM
- Kd [23]: > 75 µM

Structure (SMILES): NC(=O)c1ccc(N(C(N)=O)c2c(F)cccc2F)nc1-c1ccc(F)cc1F [VX-702]
- Activity (A549 [24]): Non-Toxic
- inhibition [17]: inactive

Structure (SMILES): Cc1sc2c(c1C)C(c1ccc(Cl)cc1)=N[C@@H](CC(=O)OC(C)(C)C)c1nnc(C)n1-2
- inhibition [25]: inactive

Structure (SMILES): C[S+]([O-])c1ccc(-c2nc(-c3ccncc3)c(-c3ccc(F)cc3)[nH]2)cc1 (configuration not stated) [SB-203580]
- Activity (A549 [24]): Non-Toxic

Structure (SMILES): CC[C@@H]1C(=O)N(C)c2cnc(Nc3ccc(C(=O)NC4CCN(C)CC4)cc3OC)nc2N1C1CCCC1
- inhibition [13]: Active

Structure (SMILES): Cc1ccc(Nc2nccc(-c3c(-c4ccc(F)cc4)ncn3C3CCNCC3)n2)cc1C
- inhibition [19]: inactive
- inhibition [26]: Active
- IC50 [9]: > 250 µM
- Kd [27]: 1.8 µM
- inhibition [13]: inactive
- inhibition [28]: Active
- IC50 [14]: 4.7 µM
- Activity (A549 [16]): Non-Toxic
- IC50 [29]: > 250 µM

Structure (SMILES): Cc1cc(C)cc(Nc2nccc(-c3c(C)nnn3C3CCNCC3)n2)c1
- IC50 [18]: 1.3 µM
- IC50 [1]: 1.8 µM
- IC50 [2]: 12 µM
- IC50 [3]: 0.77 µM
- IC50 [4]: 2.4 µM
- IC50 [5]: 1.6 µM
- IC50 [6]: 0.56 µM
